Reference: ChEMBL document CHEMBL1125351, “Isobenzofurans as conformationally constrained miconazole analogues with improved antifungal potency” (1992)
≈ marks a conversion by molar mass, not a printed value.

Assays:
Trichophyton rubrum = test: Minimum inhibitory concentration against Trichophyton rubrum at a pH of 5.7 using SDB medium; type: functional
How it was run: (§1)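 Dermatophyte isolates tested by serial broth dilution in SDB, pH 5.7. Compound stocks in DMSO or ethanol, incubated at 27 °C, and growth read visually at 72 h. MIC is the lowest concentration with no visible growth. The summary value is the geometric mean of the MICs across the organisms.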

Microsporum canis = test: Minimum inhibitory concentration against Microsporum canis at a pH of 5.7 using SDB medium; type: functional; how it was run: as §1
Cricetinae gen. sp. [1] = test: Inhibition of Vaginal Candida (C-43 strain) infection in Hamsters, estimated as Percent Area under curve at 0.05 % concentration after 8 days of administration; type: functional, Cricetulus griseus
How it was run: (§2)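 Hamster vaginal C. albicans infection (strains C43 or C60; 10 animals per compound). From day 5 post-infection, a cotton pellet holding 0.15 mL of 0.05% or 0.01% (w/w) compound in EtOH–PEG 400–glycerol (10:45:45) was inserted once daily for 4 or 8 days. Vaginal swabs were filtered and the filters cultured on SDA at 37 °C for 48 h. Read-out was the area under the % negative cultures versus time curve.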

Candida = test: Compound is evaluated for geometric mean of MIC values of Candida species; type: functional; parameters: unit not given beside the values
Candida albicans [2] = test: Minimum inhibitory concentration against Candida albicans at a pH of 5.7 using SDB medium; type: functional
How it was run: (§3)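 Broth dilution in Sabouraud dextrose broth, pH 5.7. Compounds dissolved in DMSO or ethanol, serially diluted in medium, inoculated and incubated at 27 °C. Wells read visually at 48 h. MIC is the lowest concentration giving complete growth inhibition.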

Arthrodermataceae = test: Compound is evaluated for geometric mean of MIC values of dermatophytes; type: functional; parameters: unit not given beside the values; how it was run: as §1
Candida tropicalis [3] = test: Minimum inhibitory concentration against Candida tropicalis using eagles minimum essential medium (EMEM); type: functional
How it was run: (§4)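 Candida MICs in Eagle's minimum essential medium, pH 7.0. Compounds in DMSO or ethanol were serially diluted in medium, inoculated and incubated at 37 °C under CO₂. […] The summary value is the geometric mean of the MICs across strains.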

Candida albicans [4] = test: Minimum inhibitory concentration against Candida stellatoidea using eagles minimum essential medium (EMEM); type: functional; how it was run: as §4
Trichophyton benhamiae = test: Minimum inhibitory concentration against Trichophyton mentagrophytes at a pH of 5.7 using SDB medium; type: functional, Arthroderma benhamiae; how it was run: as §1
[5] = Geometric mean for the above three species of Candida, tested in EMEM medium; type: functional; how it was run: as §4
Candida albicans [6] = test: Minimum inhibitory concentration against Candida stellatoidea at a pH of 5.7 using SDB medium; type: functional; how it was run: as §3
Nannizzia gypsea = test: Minimum inhibitory concentration against Microsporum gypseum at a pH of 5.7 using SDB medium; type: functional; how it was run: as §1
Candida tropicalis [7] = test: Minimum inhibitory concentration against Candida tropicalis at a pH of 5.7 using SDB medium; type: functional; how it was run: as §3
Candida albicans [8] = test: Minimum inhibitory concentration against Candida albicans using eagles minimum essential medium (EMEM); type: functional; how it was run: as §4
Candida parapsilosis = test: Minimum inhibitory concentration against Candida parapsilosis at a pH of 5.7 using SDB medium; type: functional; conditions: Lodderomyces parapsilosis; how it was run: as §3
Epidermophyton floccosum = test: Minimum inhibitory concentration against Epidermophyton floccosum at a pH of 5.7 using SDB medium; type: functional; how it was run: as §1
Cricetinae gen. sp. [9] = test: Inhibition of Vaginal Candida (C-60 strain) infection in Hamsters, estimated as Percent Area under curve at 0.05 % concentration after 4 days of administration; type: functional, Cricetulus griseus; how it was run: as §2
Cricetinae gen. sp. [10] = test: Inhibition of Vaginal Candida (C-60 strain) infection in Hamsters, estimated as Percent Area under curve at 0.01 % concentration after 4 days of administration; type: functional, Cricetulus griseus; how it was run: as §2
Cricetinae gen. sp. [11] = test: Inhibition of Vaginal Candida (C-60 strain) infection in Hamsters, estimated as Percent Area under curve at 0.05 % concentration after 8 days of administration; type: functional, Cricetulus griseus; how it was run: as §2
Cavia porcellus [12] = test: In vivo inhibition of topical Trichophyton infection in Guinea Pig after drug administration; type: functional
How it was run: (§5)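 Guinea pigs (5 per compound) infected with T. mentagrophytes D24 by swabbing a homogenate onto shaven, abraded skin. From day 4 post-infection, 0.25% (w/v) compound in EtOH–PEG 400–glycerol (10:45:45) was rubbed in topically twice daily for 10 days. Hair samples were cultured on SDA at 27 °C for up to 16 days. Read-outs were the % negative cultures and the day each animal became culture-negative.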

Cavia porcellus [13] = test: In vivo inhibition of topical Trichophyton infection in Guinea Pig during drug administration; type: functional; how it was run: as §5
Cavia porcellus [14] = organism: Cavia porcellus; test: Lession score which is determined as number of animals minus days to become negative; type: functional; how it was run: as §5
Cricetinae gen. sp. [15] = test: Inhibition of Vaginal Candida (C-60 strain) infection in Hamsters, estimated as Percent Area under curve at 0.25 % concentration after 4 days of administration; type: functional, Cricetulus griseus
Cricetinae gen. sp. [16] = test: Inhibition of Vaginal Candida (C-60 strain) infection in Hamsters, estimated as Percent Area under curve at 0.25 % concentration after 8 days of administration; type: functional, Cricetulus griseus
Cricetinae gen. sp. [17] = test: Inhibition of Vaginal Candida (C-43 strain) infection in Hamsters, estimated as Percent Area under curve at 0.25 % concentration after 8 days of administration; type: functional, Cricetulus griseus

Clc1ccc(C2(Cn3ccnc3)OCc3c(Cl)cc(Cl)cc32)c(Cl)c1 (configuration not stated)
MIC (Trichophyton rubrum): 8 µg/mL (≈ 19.3 µM) | MIC (Microsporum canis): 8 µg/mL (≈ 19.3 µM) | Inhibition (Cricetinae gen. sp. [1]): <30% | Geometric mean (Candida): 4.9 | MIC (Candida albicans [2]): 8 µg/mL (≈ 19.3 µM) | Geometric mean (Arthrodermataceae): 9.5 | MIC (Candida tropicalis [3]): 2 µg/mL (≈ 4.83 µM) | MIC (Candida albicans [4]): 2 µg/mL (≈ 4.83 µM) | MIC (Trichophyton benhamiae): 8 µg/mL (≈ 19.3 µM) | Geometric mean [5]: 2 | MIC (Candida albicans [6]): 4 µg/mL (≈ 9.66 µM) | MIC (Nannizzia gypsea): 16 µg/mL (≈ 38.6 µM) | MIC (Candida tropicalis [7]): 8 µg/mL (≈ 19.3 µM) | MIC (Candida albicans [8]): 2 µg/mL (≈ 4.83 µM) | MIC (Candida parapsilosis): 4 µg/mL (≈ 9.66 µM)

c1ccc(C2(Cn3ccnc3)OCc3ccccc32)cc1 (configuration not stated)
MIC (Trichophyton rubrum): 16 µg/mL (≈ 57.9 µM) | MIC (Microsporum canis): 16 µg/mL (≈ 57.9 µM) | Geometric mean (Candida): 48 | MIC (Candida albicans [2]): 64 µg/mL (≈ 232 µM) | Geometric mean (Arthrodermataceae): <5.2 | MIC (Candida tropicalis [3]): 0.125 µg/mL (≈ 0.452 µM) | MIC (Candida albicans [4]): 0.25 µg/mL (≈ 0.905 µM) | MIC (Trichophyton benhamiae): 16 µg/mL (≈ 57.9 µM) | Geometric mean [5]: 0.2 | MIC (Candida albicans [6]): 64 µg/mL (≈ 232 µM) | MIC (Nannizzia gypsea): 64 µg/mL (≈ 232 µM) | MIC (Epidermophyton floccosum): < 0.031 µg/mL | MIC (Candida tropicalis [7]): 64 µg/mL (≈ 232 µM) | MIC (Candida albicans [8]): 0.25 µg/mL (≈ 0.905 µM) | MIC (Candida parapsilosis): 8 µg/mL (≈ 28.9 µM)

Clc1ccc(C2(Cn3ccnc3)OCc3ccccc32)c(Cl)c1 (configuration not stated)
MIC (Trichophyton rubrum): < 0.031 µg/mL | MIC (Microsporum canis): < 0.031 µg/mL | Geometric mean (Candida): 7.2 | MIC (Candida albicans [2]): 32 µg/mL (≈ 92.7 µM) | Geometric mean (Arthrodermataceae): <0.04 | MIC (Candida tropicalis [3]): < 0.031 µg/mL | MIC (Candida albicans [4]): < 0.031 µg/mL | MIC (Trichophyton benhamiae): < 0.031 µg/mL | Geometric mean [5]: < 0.02 | MIC (Candida albicans [6]): 32 µg/mL (≈ 92.7 µM) | MIC (Nannizzia gypsea): 0.5 µg/mL (≈ 1.45 µM) | Inhibition (Cricetinae gen. sp. [9]): 94% | MIC (Epidermophyton floccosum): 0.063 µg/mL (≈ 0.182 µM) | Inhibition (Cricetinae gen. sp. [10]): 78% | MIC (Candida tropicalis [7]): 32 µg/mL (≈ 92.7 µM) | MIC (Candida albicans [8]): < 0.031 µg/mL | MIC (Candida parapsilosis): < 0.031 µg/mL

Clc1ccccc1C(c1ccccc1)(c1ccccc1)n1ccnc1 [CLOTRIMAZOLE]
Inhibition (Cricetinae gen. sp. [11]): 34% | Culture negative (Cavia porcellus [12]): 87% | Culture negative (Cavia porcellus [13]): 75% | Lesion score (Cavia porcellus [14]): 5

Clc1ccc(COC(Cn2ccnc2)c2ccc(Cl)cc2Cl)c(Cl)c1 (configuration not stated) [MICONAZOLE]
MIC (Trichophyton rubrum): < 0.031 µg/mL | MIC (Microsporum canis): < 0.031 µg/mL | Geometric mean (Candida): <1.8 | MIC (Candida albicans [2]): 8 µg/mL (≈ 19.2 µM) | Inhibition (Cricetinae gen. sp. [15]): 63% | Geometric mean (Arthrodermataceae): <0.03 | MIC (Candida tropicalis [3]): 0.125 µg/mL (≈ 0.3 µM) | MIC (Candida albicans [4]): 0.125 µg/mL (≈ 0.3 µM) | MIC (Trichophyton benhamiae): < 0.031 µg/mL | Inhibition (Cricetinae gen. sp. [16]): 63% | Inhibition (Cricetinae gen. sp. [17]): 69% | Culture negative (Cavia porcellus [12]): 60% | Geometric mean [5]: 0.18 | MIC (Candida albicans [6]): 8 µg/mL (≈ 19.2 µM) | MIC (Nannizzia gypsea): 1 µg/mL (≈ 2.4 µM) | Culture negative (Cavia porcellus [13]): 20% | MIC (Epidermophyton floccosum): < 0.031 µg/mL | Inhibition (Cricetinae gen. sp. [10]): 33% | MIC (Candida tropicalis [7]): 4 µg/mL (≈ 9.61 µM) | MIC (Candida albicans [8]): 0.25 µg/mL (≈ 0.601 µM) | MIC (Candida parapsilosis): < 0.031 µg/mL

Fc1ccc(C2(Cn3ccnc3)OCc3ccccc32)c(F)c1 (configuration not stated)
MIC (Trichophyton rubrum): 16 µg/mL (≈ 51.2 µM) | MIC (Microsporum canis): 2 µg/mL (≈ 6.4 µM) | Geometric mean (Candida): 48 | MIC (Candida albicans [2]): > 64 µg/mL | Geometric mean (Arthrodermataceae): 2.5 | MIC (Candida tropicalis [3]): < 0.031 µg/mL | MIC (Candida albicans [4]): < 0.031 µg/mL | MIC (Trichophyton benhamiae): 0.5 µg/mL (≈ 1.6 µM) | Geometric mean [5]: < 0.02 | MIC (Candida albicans [6]): > 64 µg/mL | Inhibition (Cricetinae gen. sp. [9]): 88% | Inhibition (Cricetinae gen. sp. [10]): 69% | MIC (Candida tropicalis [7]): 64 µg/mL (≈ 205 µM) | MIC (Candida albicans [8]): < 0.031 µg/mL | MIC (Candida parapsilosis): 0.25 µg/mL (≈ 0.8 µM)

OC1OC(Cn2cncn2)(c2ccc(Cl)cc2)c2ccccc21 (configuration not stated)
MIC (Trichophyton rubrum): 64 µg/mL (≈ 195 µM) | MIC (Microsporum canis): > 64 µg/mL | MIC (Candida albicans [2]): > 64 µg/mL | Geometric mean (Arthrodermataceae): >54 | MIC (Trichophyton benhamiae): > 64 µg/mL | MIC (Candida albicans [6]): > 64 µg/mL | MIC (Nannizzia gypsea): > 64 µg/mL | MIC (Epidermophyton floccosum): 8 µg/mL (≈ 24.4 µM) | MIC (Candida tropicalis [7]): > 64 µg/mL | MIC (Candida parapsilosis): 32 µg/mL (≈ 97.6 µM)
